In ChEMBL document CHEMBL5096231, “Covalently Conjugated NOD2/TLR7 Agonists Are Potent and Versatile Immune Potentiators” (J Med Chem, 2022):
The source made the active and inactive calls. The rule behind the calls is not given here.

How the values were obtained:
[1] = Induction of activation of human CD56+ CD3- NK cells co-cultured with human PBMC cells assessed as increase in CD107a expression at 1 uM incubated for 24 hrs by flow cytometry analysis (reference value: 1.5%); assay type: functional, Natural killer cell
[2] = Cytotoxicity against human PBMC cells assessed as reduction in metabolic activity at 10 uM incubated for 18 hrs by MTS assay; assay type: toxicity, cell-based
In short: (§1)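 Cells (HEK-Blue NOD2, RAW-Blue or freshly isolated human PBMCs) seeded in duplicate and exposed to 10 μM compound or 0.1% DMSO vehicle for 18 h at 37 °C, 5% CO2. Metabolic activity then measured by CellTiter 96 AQueous One (MTS) assay.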

[3] = Cytotoxicity against HEK-Blue hNOD2 cells assessed as reduction in metabolic activity at 10 uM incubated for 18 hrs by MTS assay; assay type: toxicity, cell-based; settings: human, hek-blue hnod2, 18 h; in short: as §1
[4] = Induction of activation of human CD56+ CD3- NK cells co-cultured with human PBMC cells assessed as increase in CD69 expression at 1 uM incubated for 24 hrs by flow cytometry analysis (reference value: 2.7%); assay type: functional, Natural killer cell
[5] = (§2) Induction of mouse ovalbumin specific CD4+ T cell activation assessed as increase in CD25 expression at 1 uM preincubated for 18 hrs with mouse BDMC cells in presence of ovalbumin followed by washout and further coincubated with CD4+ T cells and measured after 72 hrs by flow cytometry analysis (reference value: 10.9%); assay type: functional, CD4+ve Th
In short: (§3)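 C57BL/6 BMDCs (GM-CSF 7 days, >90% CD11c+) pulsed 18 h with 1 μM compound, LPS 1 μg/mL or 0.1% DMSO plus OVA 50 μg/mL, washed. 1 × 10^4 BMDCs cocultured 72 h with 5 × 10^4 CFSE-labelled OT-II CD4+ or OT-I CD8+ T cells. Flow: live Thy1.2+ CD4+ or CD8+ cells scored as CD25+ CFSElow. Duplicates of two experiments.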

[6] = Cytotoxicity against mouse RAW-Blue cells assessed as reduction in metabolic activity at 10 uM incubated for 18 hrs by MTS assay; assay type: toxicity, cell-based; in short: as §1
[7] = as §2, with “specific CD8-positive” for “specific CD4+”, “value: 12.6%)” for “value: 10.9%)”; assay type: functional; in short: as §3
[8] = Induction of activation of human CD56+ CD3- NK cells co-cultured with human PBMC cells assessed as increase in IFN-gamma expression at 1 uM incubated for 24 hrs by flow cytometry analysis (reference value: 0.04%); assay type: functional, Natural killer cell
CD4+ve Th [9] = test: Induction of mouse ovalbumin specific CD4+ T cell activation assessed as increase in IFN-gamma expression at 1 uM preincubated for 18 hrs with mouse BDMC cells in presence of ovalbumin followed by washout and further coincubated with CD4+ T cells and measured after 72 hrs; assay type: functional, cell-based
In short: (§4)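 Supernatants taken after the 72 h coculture of washed BMDCs (18 h pretreatment with 1 μM compound, LPS 1 μg/mL or vehicle, plus OVA 50 μg/mL) with OT-II CD4+ or OT-I CD8+ T cells. Cytokines measured by mouse Th1/Th2/Th17 cytometric bead array. Duplicates of two independent experiments, mean ± SEM.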

CD8-positive T cell [10] = test: Induction of mouse ovalbumin specific CD8-positive T cell activation assessed as increase in IL-6 expression at 1 uM preincubated for 18 hrs with mouse BDMC cells in presence of ovalbumin followed by washout and further coincubated with CD4+ T cells and measured after 72 hrs; assay type: functional, cell-based; in short: as §4
RAW-Blue = test: Activation of NF-kappaB transcriptional activity in mouse RAW-Blue cells expressing NOD2 and TLR7 at 1 uM incubated for 18 hrs by quanti-blue/SEAP-based spectrophotometry analysis; assay type: cell-based; settings: filed as activator
In short: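 RAW-Blue cells pretreated 1 h with NOD2 antagonist SG84 (5 μM), TLR7 antagonist M5049 (1 μM), both, or neither, then given compound or 0.1% DMSO vehicle; 18 h at 37 °C, 5% CO2 in growth medium without Normocin/Zeocin. Supernatant mixed with QUANTI-Blue for 2 h at 37 °C, SEAP read at 630 nm. Activity relative to vehicle; three independent experiments, mean ± SEM.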

CD4+ve Th [11] = test: Induction of mouse ovalbumin specific CD4+ T cell activation assessed as increase in TNF expression at 1 uM preincubated for 18 hrs with mouse BDMC cells in presence of ovalbumin followed by washout and further coincubated with CD4+ T cells and measured after 72 hrs; assay type: functional, cell-based; in short: as §4
CD8-positive T cell [12] = test: Induction of mouse ovalbumin specific CD8-positive T cell activation assessed as increase in IL-17A expression at 1 uM preincubated for 18 hrs with mouse BDMC cells in presence of ovalbumin followed by washout and further coincubated with CD4+ T cells and measured after 72 hrs; assay type: functional, cell-based; in short: as §4
MEC1 = test: Cytotoxicity against human MEC1 cells cocultured with human PBMC cells assessed as inhibition of cell proliferation at 1 uM incubated with PBMC cells for 18 hrs followed by co-incubation with MEC-1 cells for 4 hrs by SYTOX blue staining based flow cytometric analysis; assay type: functional
In short: (§5)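 Human PBMCs (Ficoll-isolated, healthy donors) pretreated 18 h in duplicate with compound (1 nM–1 μM) or 0.1% DMSO. CFSE-labelled K562 or MEC1 target cells then added, effector:target 40:1, 4 h at 37 °C. Sytox blue staining, flow cytometry; CFSE+Sytox+ cells counted as dead. Expressed relative to vehicle; three independent experiments, mean ± SEM.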

CD8-positive T cell [13] = test: Induction of mouse ovalbumin specific CD8-positive T cell activation assessed as increase in IFN-gamma expression at 1 uM preincubated for 18 hrs with mouse BDMC cells in presence of ovalbumin followed by washout and further coincubated […] and measured after 72 hrs; assay type: functional, cell-based; in short: as §4
CD8-positive T cell [14] = test: Induction of mouse ovalbumin specific CD8-positive T cell activation assessed as increase in TNF expression at 1 uM preincubated for 18 hrs with mouse BDMC cells in presence of ovalbumin followed by washout and further coincubated with CD4+ T cells and measured after 72 hrs; assay type: functional, cell-based; in short: as §4
CD4+ve Th [15] = test: Induction of mouse ovalbumin specific CD4+ T cell activation assessed as increase in IL-17A expression at 1 uM preincubated for 18 hrs with mouse BDMC cells in presence of ovalbumin followed by washout and further coincubated with CD4+ T cells and measured after 72 hrs; assay type: functional, cell-based; in short: as §4
K562 = test: Cytotoxicity against human K562 cells cocultured with human PBMC cells assessed as inhibition of cell proliferation at 1 uM incubated with PBMC cells for 18 hrs followed by co-incubation with K562 cells for 4 hrs by SYTOX blue staining based flow cytometric analysis; assay type: functional; in short: as §5
CD4+ve Th [16] = test: Induction of mouse ovalbumin specific CD4+ T cell activation assessed as increase in IL-6 expression at 1 uM preincubated for 18 hrs with mouse BDMC cells in presence of ovalbumin followed by washout and further coincubated with CD4+ T cells and measured after 72 hrs; assay type: functional, cell-based; in short: as §4

What does the source list for CCCCOc1nc(N)c2nc(O)n(Cc3ccc(C(=O)O)cc3)c2n1?
Activity [1]: 1.7%; Activity [2]: Non-Toxic; Activity [3]: Non-Toxic; Activity [4]: 3.3%; Activity [5]: 25.8%; Activity [6]: Non-Toxic; Activity [7]: 17.6%; Activity [8]: 0.05%

With CCCCOc1nc(N)c2nc(O)n(Cc3ccc(C(=O)NCCCCCC(=O)Oc4ccc(/C=C/C(=O)NCC(=O)N[C@H](C(=O)N[C@H](CCC(=O)OCC)C(=O)OCC)C(C)C)cc4OC)cc3)c2n1 as the molecule, how does the Activity (CD4+ve Th [9]) read?
Its Activity is “Active”.

What about the Activity (CD8-positive T cell [10]) of the same molecule?
Its Activity is “Active”.

And the Activity (RAW-Blue)?
Its Activity is “Active”.

And the Activity (CD4+ve Th [11])?
The Activity was “Active”.

What about the Activity [1] of the same molecule?
Its Activity is 8.6%.

And the Activity (CD8-positive T cell [12])?
Its Activity is “Active”.

And the Activity (MEC1)?
Its Activity is “Active”.

And the Activity [2]?
The Activity was “Non-Toxic”.

What about the Activity (CD8-positive T cell [13]) of the same molecule?
The Activity was “Active”.

And the Activity [3]?
Its Activity is “Non-Toxic”.

And the Activity [4]?
The Activity was 93%.

What about the Activity [5] of the same molecule?
Its Activity is 29.5%.

And the Activity (CD8-positive T cell [14])?
Its Activity is “Active”.

And the Activity [6]?
Its Activity is “Non-Toxic”.

And the Activity (CD4+ve Th [15])?
The Activity was “Active”.

What about the Activity (K562) of the same molecule?
Its Activity is “Active”.

What about the Activity (CD4+ve Th [16]) of the same molecule?
Its Activity is “Active”.

And the Activity [7]?
The Activity was 44.7%.

What about the Activity [8] of the same molecule?
The Activity was 21%.
